From ChEMBL document CHEMBL3046679, “Design, synthesis, and biological activities of arylmethylamine substituted chlorotriazine and methylthiotriazine compounds” (J Agric Food Chem, 2011)
Active and inactive are the calls of the source.

Assays:
[1] = test system: Puccinia triticina; experiment: Fungicidal activity against Puccinia triticina assessed as inhibition of disease development in compound treated leaf pieces at 20 ppm relative to untreated control (wheat-preventative); type: functional
Method in brief: (§1)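 Preventative leaf-piece test on host tissue (tomato, vine, wheat or barley). Formulated compound applied at 200, 60 and 20 ppm before spore inoculation. Disease scored 3–9 days after inoculation, depending on the pathogen, as percent inhibition of disease development versus untreated controls. Values are the mean across replicates.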

[2] = test system: Triticum aestivum; experiment: Phytotoxicity against Triticum aestivum (wheat) plant at 60 ppm; type: organism-based; settings: in vivo
[3] = test system: Zymoseptoria tritici; experiment: Fungicidal activity against Zymoseptoria tritici assessed as inhibition of mycelia growth at 100 ppm; type: functional, organism-based
[4] = test system: Lolium perenne; experiment: Herbicidal activity against Lolium perenne (perennial ryegrass) assessed as growth inhibition at 1 kg/ha postemergence treatment by glasshouse test; type: functional; settings: post-emergence, read-out: GI
Method in brief: (§2)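 Glasshouse screen with pre- or postemergence application at 1.0 kg/ha. Result given as percent inhibition of plant growth; norflurazon and glyphosate used as controls.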

[5] = test system: Pythium dissimile; experiment: Fungicidal activity against Pythium dissimile assessed as inhibition of mycelia growth at 2 ppm; type: functional, organism-based
Method in brief: (§3)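 Mycelial growth test in 96-well plates: compound incorporated into artificial growth medium at 2 ppm, two replicates per rate. Each well scored 99 for complete, 55 for partial or 0 for no inhibition. Values are the mean across replicates; azoxystrobin and prochloraz used as positive controls.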

[6] = test system: Fusarium graminearum; experiment: Fungicidal activity against Fusarium graminearum assessed as inhibition of mycelia growth at 2 ppm; type: functional, organism-based; method in brief: as §3
[7] = test system: Blumeria graminis f. sp. tritici; experiment: Fungicidal activity against Blumeria graminis f. sp. tritici assessed as inhibition of disease development in compound treated leaf pieces at 200 ppm relative to untreated control (wheat-preventative); type: functional
[8] = test system: Amaranthus retroflexus; experiment: Herbicidal activity against Amaranthus retroflexus assessed as growth inhibition at 1 kg/ha postemergence treatment by glasshouse test; type: functional; settings: post-emergence, read-out: GI; method in brief: as §2
[9] = test system: Poa annua; experiment: Herbicidal activity against Poa annua assessed as growth inhibition at 32 ppm by 96-well plate test; type: functional; settings: read-out: GI
Method in brief: (§4)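 96-well plate herbicide screen: Arabidopsis thaliana at 10 ppm and Poa annua at 32 ppm, two replicates. Plates incubated seven days in a controlled-environment cabinet. Each replicate scored 0 (no visible effect) or 99 (herbicidal effect); values are the mean of the two. Atrazine used as reference.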

[10] = test system: Aphididae; experiment: Insecticidal activity against Aphididae (aphids) assessed as mortality at 1000 ppm by leaf-disk assay; type: functional, organism-based
Method in brief: (§5)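 Leaf-disk assay at 1000 ppm, three replicates. Plates kept 5–9 days in controlled-environment cabinets. Mortality judged against untreated wells: 99 for significant mortality, 0 otherwise. Values are the mean of three; thiamethoxam and indoxacarb used as positive controls.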

[11] = test system: Alternaria solani; experiment: Fungicidal activity against Alternaria solani assessed as inhibition of disease development in compound treated leaf pieces at 20 ppm relative to untreated control (tomato-preventative); type: functional; method in brief: as §1
[12] = test system: Alternaria solani; experiment: Fungicidal activity against Alternaria solani assessed as inhibition of mycelia growth at 2 ppm; type: functional, organism-based; method in brief: as §3
[13] = test system: Botrytis cinerea; experiment: Fungicidal activity against Botryotinia fuckeliana assessed as inhibition of mycelia growth at 2 ppm; type: functional, organism-based; method in brief: as §3
[14] = test system: Alternaria solani; experiment: Fungicidal activity against Alternaria solani assessed as inhibition of disease development in compound treated leaf pieces at 60 ppm relative to untreated control (tomato-preventative); type: functional; method in brief: as §1
[15] = test system: Phytophthora infestans; experiment: Fungicidal activity against Phytophthora infestans assessed as inhibition of disease development in compound treated leaf pieces at 20 ppm relative to untreated control (tomato-preventative); type: functional; method in brief: as §1
[16] = test system: Puccinia triticina; experiment: Fungicidal activity against Puccinia triticina assessed as inhibition of disease development in compound treated leaf pieces at 60 ppm relative to untreated control (wheat-preventative); type: functional; method in brief: as §1
[17] = test system: Plasmopara viticola; experiment: Fungicidal activity against Plasmopara viticola assessed as inhibition of disease development in compound treated leaf pieces at 20 ppm relative to untreated control (grapevine-preventative); type: functional; method in brief: as §1
[18] = test system: Plasmopara viticola; experiment: Fungicidal activity against Plasmopara viticola assessed as inhibition of disease development in compound treated leaf pieces at 200 ppm relative to untreated control (grapevine-preventative); type: functional; method in brief: as §1
[19] = test system: Puccinia triticina; experiment: Fungicidal activity against Puccinia triticina assessed as inhibition of disease development in compound treated leaf pieces at 60 ppm relative to untreated control (wheat-curative); type: functional
Method in brief: (§6)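 Curative wheat leaf-piece test against Puccinia triticina. Leaf pieces inoculated with spores first, then treated with formulated compound at 200, 60 or 20 ppm. Disease scored 3–9 days after inoculation as percent inhibition versus untreated controls. Values are the mean across replicates.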

[20] = test system: Heliothis virescens; experiment: Insecticidal activity against Lepidoptera Heliothis virescens (tobacco budworm) assessed as mortality at 1000 ppm by leaf-disk assay; type: functional, organism-based; method in brief: as §5
[21] = test system: Stellaria media; experiment: Herbicidal activity against Stellaria media assessed as growth inhibition at 1 kg/ha postemergence treatment by glasshouse test; type: functional; settings: post-emergence, read-out: GI; method in brief: as §2
[22] = test system: Pyrenophora teres; experiment: Fungicidal activity against Pyrenophora teres assessed as inhibition of disease development in compound treated leaf pieces at 200 ppm relative to untreated control (barley-preventative); type: functional; method in brief: as §1
[23] = test system: Parastagonospora nodorum; experiment: Fungicidal activity against Phaeosphaeria nodorum assessed as inhibition of disease development in compound treated leaf pieces at 20 ppm relative to untreated control (wheat preventative); type: functional; method in brief: as §1
[24] = test system: Lolium perenne; experiment: Herbicidal activity against Lolium perenne (perennial ryegrass) assessed as growth inhibition at 1 kg/ha preemergence treatment by glasshouse test; type: functional; settings: pre-emergence, read-out: GI; method in brief: as §2
[25] = test system: Arabidopsis thaliana; experiment: Herbicidal activity against Arabidopsis thaliana assessed as growth inhibition at 10 ppm by 96-well plate test; type: functional; settings: read-out: GI; method in brief: as §4
[26] = test system: Digitaria sanguinalis; experiment: Herbicidal activity against Digitaria sanguinalis (hairy crabgrass) assessed as growth inhibition at 1 kg/ha preemergence treatment by glasshouse test; type: functional; settings: pre-emergence, read-out: GI; method in brief: as §2
[27] = test system: Triticum aestivum; experiment: Phytotoxicity against Triticum aestivum (wheat) plant at 200 ppm; type: organism-based; settings: in vivo
[28] = test system: Pyrenophora teres; experiment: Fungicidal activity against Pyrenophora teres assessed as inhibition of disease development in compound treated leaf pieces at 60 ppm relative to untreated control (barley-preventative); type: functional; method in brief: as §1
[29] = test system: Pyrenophora teres; experiment: Fungicidal activity against Pyrenophora teres assessed as inhibition of disease development in compound treated leaf pieces at 20 ppm relative to untreated control (barley-preventative); type: functional; method in brief: as §1
[30] = test system: Puccinia triticina; experiment: Fungicidal activity against Puccinia triticina assessed as inhibition of disease development in compound treated leaf pieces at 200 ppm relative to untreated control (wheat-preventative); type: functional; method in brief: as §1
[31] = test system: Brassica napus; experiment: Herbicidal activity against Brassica napus (oilseed rape) at 1.5 kg/ha postemergence treatment measured after 10 days by glasshouse test; type: functional; settings: post-emergence, 240 h
Method in brief: (§7)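 Glasshouse pre/postemergence test, each treatment in triplicate. Above-ground fresh weight measured 10 days after treatment. Result expressed as percent inhibition versus control, from 0 (no control) to 100 (complete control); glyphosate used as positive control.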

[32] = test system: Echinochloa crus-galli; experiment: Herbicidal activity against Echinochloa crus-galli (barnyard grass) at 1.5 kg/ha preemergence treatment measured after 10 days by glasshouse test; type: functional; settings: pre-emergence, 240 h; method in brief: as §7
[33] = test system: Phytophthora infestans; experiment: Fungicidal activity against Phytophthora infestans assessed as inhibition of disease development in compound treated leaf pieces at 200 ppm relative to untreated control (tomato-preventative); type: functional; method in brief: as §1
[34] = test system: Echinochloa crus-galli; experiment: Herbicidal activity against Echinochloa crus-galli (barnyard grass) at 1.5 kg/ha postemergence treatment measured after 10 days by glasshouse test; type: functional; settings: post-emergence, 240 h; method in brief: as §7
[35] = test system: Blumeria graminis f. sp. tritici; experiment: Fungicidal activity against Blumeria graminis f. sp. tritici assessed as inhibition of disease development in compound treated leaf pieces at 20 ppm relative to untreated control (wheat-preventative); type: functional
[36] = test system: Alternaria solani; experiment: Fungicidal activity against Alternaria solani assessed as inhibition of disease development in compound treated leaf pieces at 200 ppm relative to untreated control (tomato-preventative); type: functional; method in brief: as §1
[37] = test system: Amaranthus retroflexus; experiment: Herbicidal activity against Amaranthus retroflexus assessed as growth inhibition at 1 kg/ha preemergence treatment by glasshouse test; type: functional; settings: pre-emergence, read-out: GI; method in brief: as §2
[38] = test system: Digitaria sanguinalis; experiment: Herbicidal activity against Digitaria sanguinalis (hairy crabgrass) assessed as growth inhibition at 1 kg/ha postemergence treatment by glasshouse test; type: functional; settings: post-emergence, read-out: GI; method in brief: as §2
[39] = test system: Puccinia triticina; experiment: Fungicidal activity against Puccinia triticina assessed as inhibition of disease development in compound treated leaf pieces at 20 ppm relative to untreated control (wheat-curative); type: functional; method in brief: as §6
[40] = test system: Plasmopara viticola; experiment: Fungicidal activity against Plasmopara viticola assessed as inhibition of disease development in compound treated leaf pieces at 60 ppm relative to untreated control (grapevine-preventative); type: functional; method in brief: as §1
[41] = test system: Phytophthora infestans; experiment: Fungicidal activity against Phytophthora infestans assessed as inhibition of mycelia growth at 200 ppm; type: functional, organism-based
[42] = test system: Blumeria graminis f. sp. tritici; experiment: Fungicidal activity against Blumeria graminis f. sp. tritici assessed as inhibition of disease development in compound treated leaf pieces at 60 ppm relative to untreated control (wheat-preventative); type: functional
[43] = test system: Brassica napus; experiment: Herbicidal activity against Brassica napus (oilseed rape) at 1.5 kg/ha preemergence treatment measured after 10 days by glasshouse test; type: functional; settings: pre-emergence, 240 h; method in brief: as §7
[44] = test system: Phytophthora infestans; experiment: Fungicidal activity against Phytophthora infestans assessed as inhibition of disease development in compound treated leaf pieces at 60 ppm relative to untreated control (tomato-preventative); type: functional; method in brief: as §1
[45] = test system: Puccinia triticina; experiment: Fungicidal activity against Puccinia triticina assessed as inhibition of disease development in compound treated leaf pieces at 200 ppm relative to untreated control (wheat-curative); type: functional; method in brief: as §6
[46] = test system: Stellaria media; experiment: Herbicidal activity against Stellaria media assessed as growth inhibition at 1 kg/ha preemergence treatment by glasshouse test; type: functional; settings: pre-emergence, read-out: GI; method in brief: as §2

CC(C)Nc1nc(Cl)nc(NCc2ccc(Cl)nc2)n1
68.9%: inhibition at 1500 g/ha [32]
99%: inhibition of growth at 10 ppm [25]
Toxic: Activity [2] | Activity [27]
80%: inhibition of growth at 1000 g/ha [4] | inhibition of growth at 1000 g/ha [46]
active: inhibition [3]
inactive: inhibition [5] | inhibition [6] | mortality [10] | inhibition [12] | inhibition [13] | mortality [20] | inhibition [41]
0%: inhibition at 20 ppm [1] | inhibition of growth at 32 ppm [9] | inhibition at 20 ppm [11] | inhibition at 60 ppm [14] | inhibition at 20 ppm [15] | inhibition at 20 ppm [17] | inhibition at 200 ppm [18] | inhibition at 200 ppm [22] | inhibition at 20 ppm [23] | inhibition of growth at 1000 g/ha [26] | inhibition at 60 ppm [28] | inhibition at 20 ppm [29] | inhibition at 200 ppm [33] | inhibition at 20 ppm [35] | inhibition at 200 ppm [36] | inhibition of growth at 1000 g/ha [38] | inhibition at 60 ppm [40] | inhibition at 60 ppm [42] | inhibition at 60 ppm [44]
68.6%: inhibition at 1500 g/ha [34]
90%: inhibition at 200 ppm [7]
70%: inhibition at 60 ppm [16] | inhibition of growth at 1000 g/ha [24]
100%: inhibition of growth at 1000 g/ha [8] | inhibition at 60 ppm [19] | inhibition of growth at 1000 g/ha [21] | inhibition at 200 ppm [30] | inhibition at 1500 g/ha [31] | inhibition of growth at 1000 g/ha [37] | inhibition at 20 ppm [39] | inhibition at 1500 g/ha [43] | inhibition at 200 ppm [45]
